Source: publication PMC3480199 (Journal of medicinal chemistry, 2012)
Read-outs that look alike come from different tables or passages of the source.

What was measured:
T. brucei cells = experiment: Protein synthesis inhibition assay; format: cell-based, Trypanosoma brucei; details: 4 h, concentrations 1 to 16 times the 48 hour EC50
In short: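 Mid-log bloodstream-form T. brucei (5×10^5 cells/well) in HMI-9 medium, given test compound in triplicate and preincubated 15 min, with a no-drug control on each plate. Cells cultured with 3H-histidine; filters counted by scintillation.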

[1] = target: T1, human mitochondrial MetRS (Homo sapiens, UniProt Q96GW9); experiment: Human mitochondrial methionyl-tRNA synthetase aminoacylation assay; format: biochemical
T1 sequence (Q96GW9 30-593): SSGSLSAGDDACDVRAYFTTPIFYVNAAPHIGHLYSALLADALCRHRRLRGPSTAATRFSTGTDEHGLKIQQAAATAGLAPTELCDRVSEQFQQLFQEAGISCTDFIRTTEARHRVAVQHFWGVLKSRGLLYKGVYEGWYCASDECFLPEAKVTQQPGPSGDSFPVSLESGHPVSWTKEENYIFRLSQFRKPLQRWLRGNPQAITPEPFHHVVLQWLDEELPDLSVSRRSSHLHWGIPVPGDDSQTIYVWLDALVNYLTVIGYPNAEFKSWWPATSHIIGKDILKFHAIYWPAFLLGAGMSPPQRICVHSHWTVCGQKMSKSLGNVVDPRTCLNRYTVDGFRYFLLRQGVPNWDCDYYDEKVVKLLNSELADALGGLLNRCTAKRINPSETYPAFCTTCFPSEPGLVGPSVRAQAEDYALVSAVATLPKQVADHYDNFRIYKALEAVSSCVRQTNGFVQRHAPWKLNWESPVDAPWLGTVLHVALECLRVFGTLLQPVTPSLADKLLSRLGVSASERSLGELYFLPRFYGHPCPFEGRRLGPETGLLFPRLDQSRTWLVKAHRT
In short: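 Recombinant enzyme (20 nM) preincubated 15 min with 12 serial two-fold dilutions of test compound in 50 mM Tris-HCl pH 8.0, 2.5 mM MgCl2, 2.5 mM KCl, 0.2 mM spermine, 0.2 mg/mL BSA, 2.5 mM DTT, 1 U/mL pyrophosphatase. Started with 200 μg/mL E. coli tRNA, 2.5 mM ATP, 250 nM [3H]methionine; 120 min, 37°C. Filtered, TCA-washed, scintillation-counted in quadruplicate; IC50 by sigmoidal nonlinear regression.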

[2] = test system: CRL-8155 human lymphoblast cell line; experiment: Mammalian cell growth inhibition assay; format: cell-based; details: CRL8155, 48 h, read-out: CRL-8155 IC50
MDR1-MDCKII cells [3] = experiment: MDR1-MDCKII assay; details: 3 μM
MDR1-MDCKII cells [4] = details: dog, MDCK-MDR1, 60 min, 3 μM
T. brucei rhodesiense = experiment: Efficacy studies in mice; format: in vivo; details: 50 mg/kg oral every 12 h for 4 days

SMILES	Incorporation of 3H-amino acid into proteins (T. brucei cells)	IC50 [1]	IC50 [2]	further results
C[C@@H]1C[C@@H]([C@H](O)CC2CC(=O)NC(=O)C2)C(=O)[C@@H](C)C1 [cycloheximide]	dose dependent decrease	–	–	–
COc1cc(Cl)cc(CNCCCNC(=O)Nc2ccccc2)c1 [Compound 4]	–	8.35 µM	20 µM	–
COc1cc(Cl)cc(CNCCCNC(=O)Nc2ccsc2)c1 [Compound 27, 1-[3-(3-Chloro-5-methoxy-benzylamino)-propyl]-3-thiophen-3-yl-urea]	–	6.59 µM	22 µM	–
CC(C)CN(C[C@@H](O)[C@H](Cc1ccccc1)NC(=O)O[C@H]1CCOC1)S(=O)(=O)c1ccc(N)cc1 [Amprenavir]	–	–	–	AQ (typical control value) (MDR1-MDCKII cells [3]): > 0.5
CC(C)NCC(O)COc1cccc2ccccc12 (stereo not shown) [Propranolol]	–	–	–	AQ (typical control value) (MDR1-MDCKII cells [4]): < 0.5
O=C(NCCCNCc1cc(Cl)cc(Cl)c1)Nc1ccccc1 [Compound 2, 1-(3-(3,5-Dichlorobenzylamino)propyl)-3-phenylurea]	–	> 10 µM	12 µM	Selectivity Index Human IC50 / T. brucei IC50 ([1]; human mitochondrial MetRS IC50 over T. brucei MetRS IC50): >175
O=C(NCCCNCc1cc(Cl)cc(Cl)c1)Nc1ccsc1 [Compound 26, 1-[3-(3,5-Dichloro-benzylamino)-propyl]-3-thiophen-3-yl-urea]	dose dependent decrease	4.35 µM	12 µM	Extension of survival (T. brucei rhodesiense): 1 days; Toxicity in treated mice (T. brucei rhodesiense): No toxicity
O=C(NCCCNCc1cc(Cl)cc(Cl)c1)Nc1cccs1 [Compound 28]	–	3.06 µM	9.5 µM	–
O=C(NCCCNCc1cc(Cl)cc(Cl)c1)Nc1cccc(O)c1 [Compound 17]	–	5.43 µM	12 µM	–
O=C(NCCCNCc1cc(Cl)cc(Cl)c1)Nc1cccc(F)c1 [Compound 18]	–	4.25 µM	43.2 µM	–
NCCCC(N)(C(=O)O)C(F)F (stereo not shown) [DFMO, difluoromethylornithine]	did not result in a dose dependent decrease	–	–	–
O=C(NCCCNCc1cc(Cl)cc(Cl)c1)Nc1ccccc1O [Compound 16]	–	3.72 µM	> 20 µM	–
Oc1cc(NCCCNCc2cc(Cl)cc(Cl)c2)nc2ccccc12 [Compound 1]	dose dependent decrease	–	–	–
